The text below walks through data of ChEMBL document CHEMBL3244387, “Isolation, characterization, and properties of a labile hydrolysis product of the antitumor nucleoside, 5-azacytidine” (J Med Chem, 1978).

The subject of series [1] is L1210. Briefly: Antitumor activity against mouse L1210 cells allografted in CDF1 mouse assessed as increase in life span at 10 mg/kg, ip relative to control. Type of series: functional. Conditions: route intraperitoneal. Put shortly: (§1)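 Female CDF1 mice, 11-12 weeks old, inoculated ip on day 0 with 0.1 mL L1210 suspension (1.43×10^6 cells/mL). Drug purified by preparative HPLC, dissolved in sterile 0.85% saline, injected ip within 15 min on days 1, 5 and 9. Ten mice per dose; ten untreated controls. Read-out: % increase in mean life span over controls; ≥25% counted as active; test run in duplicate.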

Series [2] in a line: Half life in water at 2.6 mg/ml at 25 degC by UV-HPLC analysis. The class given is physicochemical.
Series [3] deals with Mus musculus. Briefly: Toxicity in mouse L1210 cells allografted CDF1 mouse assessed as change in body weight between day 1 and day 9 at 60 mg/kg, ip dosed on days 1, 5 and 9. Type of series: organism-based. More on the design: dose 60 mg/kg, route intraperitoneal. Conditions: in vivo. The gist of the method: (§2)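 Female CDF1 mice, 11-12 weeks old, were given 0.1 mL L1210 suspension ip (1.43×10^6 cells/mL) on day 0. Drug was purified by preparative HPLC, dissolved in sterile 0.85% saline and given ip within 15 min, on days 1, 5 and 9. Ten mice per dose, with ten untreated controls. Weights on days 1, 5 and 9. Value is the mean body-weight change of treated minus control, in grams.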

The subject of series [4] is Mus musculus. Nature of the series: Toxicity in mouse L1210 cells allografted CDF1 mouse assessed as change in body weight between day 1 and day 5 at 60 mg/kg, ip dosed on days 1 and 5. The arrangement: dose 60 mg/kg, route intraperitoneal. The following applies: in vivo. Type of series: organism-based. The gist of the method: as §2
In series [5] the test system is Mus musculus. Nature of the series: Toxicity in mouse L1210 cells allografted CDF1 mouse assessed as change in body weight between day 1 and day 5 at 20 mg/kg, ip dosed on days 1 and 5. Type of series: organism-based. More on the design: dose 20 mg/kg, route intraperitoneal. The following applies: in vivo. The gist of the method: as §2
Series [6] deals with Mus musculus. Nature of the series: Toxicity in mouse L1210 cells allografted CDF1 mouse assessed as change in body weight between day 1 and day 9 at 10 mg/kg, ip dosed on days 1, 5 and 9. The class given is organism-based. More on the design: dose 10 mg/kg, route intraperitoneal. Conditions: in vivo. The gist of the method: as §2
Series [7] relates to Mus musculus. Nature of the series: Toxicity in mouse L1210 cells allografted CDF1 mouse assessed as change in body weight between day 1 and day 9 at 20 mg/kg, ip dosed on days 1, 5 and 9. The class given is organism-based. More on the design: dose 20 mg/kg, route intraperitoneal. The following applies: in vivo. Put shortly:
as §2

Series [8] in a line: Stability of the compound in water assessed as compound remaining at 2.6 mg/ml at 25 degC after 24 hrs by UV-HPLC analysis. Conditions: read-out: Stability. The class given is physicochemical.
Series [9] relates to Mus musculus. Nature of the series: Toxicity in mouse L1210 cells allografted CDF1 mouse assessed as mortality at 5 to 60 mg/kg, ip. The class given is organism-based. More on the design: dose 5-60 mg/kg, route intraperitoneal. Conditions: in vivo. Put shortly: (§3)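 L1210 ip implant (1.43×10^6 cells/mL, 0.1 mL) in female CDF1 mice, 11-12 weeks old. Freshly dissolved HPLC-purified drug in 0.85% saline given ip on days 1, 5 and 9; ten mice per dose. Toxicity scored as early death from acute toxicity, with body weights on days 1, 5 and 9 compared against untreated controls.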

Series [10] deals with Mus musculus. Nature of the series: Toxicity in mouse L1210 cells allografted CDF1 mouse assessed as change in body weight between day 1 and day 5 at 40 mg/kg, ip dosed on days 1 and 5. The class given is organism-based. The arrangement: dose 40 mg/kg, route intraperitoneal. Conditions: in vivo. The gist of the method: as §2
Series [11] has as its system Mus musculus. Nature of the series: Toxicity in mouse L1210 cells allografted CDF1 mouse assessed as change in body weight between day 1 and day 5 at 10 mg/kg, ip dosed on days 1 and 5. The arrangement: dose 10 mg/kg, route intraperitoneal. Conditions: in vivo. Type of series: organism-based. Put shortly:
as §2

The subject of series [12] is Mus musculus. Nature of the series: Toxicity in mouse L1210 cells allografted CDF1 mouse assessed as change in body weight between day 1 and day 5 at 5 mg/kg, ip dosed on days 1 and 5. The class given is organism-based. The arrangement: dose 5 mg/kg, route intraperitoneal. Conditions: in vivo. Put shortly: as §2
Series [13] concerns L1210. Nature of the series: Antitumor activity against mouse L1210 cells allografted in CDF1 mouse assessed as increase in life span at 5 mg/kg, ip relative to control. The class given is functional. The following applies: route intraperitoneal. Put shortly:
as §1

Series [14] in a line: Stability of the compound in water assessed as compound remaining at 2.6 mg/ml at 37 degC after 4 hrs by UV-HPLC analysis. The class given is physicochemical. The following applies: read-out: Stability.
Series [15] in a line: Stability of the compound in water assessed as compound remaining at 2.6 mg/ml at 37 degC after 7 hrs by UV-HPLC analysis. Type of series: physicochemical. The following applies: read-out: Stability.
Series [16] concerns Mus musculus. Briefly: Toxicity in mouse L1210 cells allografted CDF1 mouse assessed as change in body weight between day 1 and day 9 at 5 mg/kg, ip dosed on days 1, 5 and 9. More on the design: dose 5 mg/kg, route intraperitoneal. The following applies: in vivo. The class given is organism-based. Put shortly:
as §2

Series [17] has as its system L1210. Briefly: Antitumor activity against mouse L1210 cells allografted in CDF1 mouse assessed as increase in life span at 60 mg/kg, ip relative to control. Type of series: functional. Conditions: route intraperitoneal. The gist of the method: as §1
Series [18] relates to L1210. Nature of the series: Antitumor activity against mouse L1210 cells allografted in CDF1 mouse assessed as increase in life span at 20 mg/kg, ip relative to control. The class given is functional. Conditions: route intraperitoneal. Put shortly:
as §1

The nature of series [19]: Half life in water at 2.6 mg/ml at 37 degC by UV-HPLC analysis. The class given is physicochemical.
Series [20] deals with Mus musculus. Nature of the series: Toxicity in mouse L1210 cells allografted CDF1 mouse assessed as change in body weight between day 1 and day 9 at 40 mg/kg, ip dosed on days 1, 5 and 9. Type of series: organism-based. The arrangement: dose 40 mg/kg, route intraperitoneal. The following applies: in vivo. Put shortly: as §2
Series [21] deals with L1210. Nature of the series: Antitumor activity against mouse L1210 cells allografted in CDF1 mouse assessed as increase in life span at 40 mg/kg, ip relative to control. Type of series: functional. The following applies: route intraperitoneal. The gist of the method:
as §1

Another series can be described thus: Half life in mice. The following applies: mouse, in vivo.
Series [22] has as its system Mus musculus. Briefly: Toxicity in mouse L1210 cells allografted CDF1 mouse assessed as change in body weight between day 1 and day 9 at 2.5 mg/kg, ip dosed on days 1, 5 and 9. The following applies: in vivo. Type of series: organism-based. More on the design: dose 2.5 mg/kg, route intraperitoneal. The gist of the method: as §2
The subject of series [23] is L1210. Nature of the series: Antitumor activity against mouse L1210 cells allografted in CDF1 mouse assessed as increase in life span at 2.5 mg/kg, ip relative to control. Conditions: route intraperitoneal. Type of series: functional. The gist of the method: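 Female CDF1 mice, 11-12 weeks old, given 0.1 mL ip of L1210 cells at 1.43×10^6 cells/mL on day 0. Drug purified by preparative HPLC, dissolved in sterile 0.85% saline and injected ip within 15 min, on days 1, 5 and 9. Ten mice per dose, ten untreated controls. % ILS is the increase in mean life span over controls; ≥25% counted as active.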

Series [24] concerns Mus musculus. Briefly: Toxicity in mouse L1210 cells allografted CDF1 mouse assessed as mortality at 2.5 to 40 mg/kg, ip. Type of series: organism-based. More on the design: dose 2.5-40 mg/kg, route intraperitoneal. Conditions: in vivo. The gist of the method: as §3
For series [25], the system named is Mus musculus. Nature of the series: Toxicity in mouse L1210 cells allografted CDF1 mouse assessed as change in body weight between day 1 and day 5 at 2.5 mg/kg, ip dosed on days 1 and 5. Type of series: organism-based. The following applies: in vivo. The arrangement: dose 2.5 mg/kg, route intraperitoneal. The gist of the method:
as §2

Molecules are shown by their SMILES.

In the case of `N=C(NC=O)NC(=O)N[C@@H]1O[C@H](CO)[C@@H](O)[C@H]1O`, the ILS at 10 mg/kg with L1210 [1] came to 33%. Moreover, the values for the half-life at 2.6 mg/ml in [2] and in [19] were 540 min and 120 min, respectively. The Activity is recorded as -4.3 g with Mus musculus [3]; -1.9 g in the series with Mus musculus [4]; -1.9 g in the series with Mus musculus [5]; -3.4 g in the series with Mus musculus [6]; -3.8 g in the series on Mus musculus [7]; “Non-toxic” in the series with Mus musculus [9]. For the same compound, the Activity with Mus musculus [10] is recorded as -0.8 g; in the series with Mus musculus [11] it was -1.6 g; with Mus musculus [12], -1.2 g; in the series on Mus musculus [16] it was -2.6 g; in the series on Mus musculus [20], -4.7 g. For the same compound, the remaining at 24 h, 2.6 mg/ml in [8] amounted to 24%. In addition, in the series with L1210 [13], the ILS at 5 mg/kg turned out to be 17%. In addition, in series [14], the remaining at 4 h, 2.6 mg/ml was 31%. For the same compound, in series [15], the remaining at 7 h, 2.6 mg/ml turned out to be 25%. Also, in the series with L1210 [17], the ILS at 60 mg/kg was 93%. For the same compound, in the series with L1210 [18], the increase in lifespan (ILS) at 20 mg/kg was 56%. Further, the ILS at 40 mg/kg with L1210 [21] worked out at 85%.
For the compound `Nc1ncn([C@@H]2O[C@H](CO)[C@@H](O)[C@H]2O)c(=O)n1` [AZACITIDINE], the ILS at 10 mg/kg in the series on L1210 [1] is 86%. The half-life in “Half life in mice” was less than 360 min. The Activity in the series on Mus musculus [22] is on record as -5.7 g; with Mus musculus [5] it was -1.6 g; in the series on Mus musculus [6], -4.5 g; in the series with Mus musculus [7] it was -5.1 g; with Mus musculus [10], -2.3 g; in the series on Mus musculus [11], -1.8 g. Also, the Activity in the series with Mus musculus [12] was -1 g; with Mus musculus [16], -2.9 g; with Mus musculus [24], “Non-toxic”; in the series with Mus musculus [20] it was -6.5 g; in the series on Mus musculus [25], -1.5 g. The increase in life span (ILS) at 5 mg/kg in the series on L1210 [13] amounted to 63%. The ILS at 2.5 mg/kg in the series on L1210 [23] stood at 33%. The increase in life span (ILS) at 20 mg/kg in the series on L1210 [18] was found to be 130%. In the series on L1210 [21], the ILS at 40 mg/kg was 84%.

As usually defined, the ILS is how much longer treated animals lived than controls. What is called half-life is how long it takes for the measured level to halve. A low value points to fast loss.
